Source: ChEMBL document CHEMBL1132387, “N-arylpiperazinone inhibitors of farnesyltransferase: discovery and biological activity” (J Med Chem, 1999)
Values joined by “and” are separate entries in the source; they are usually repeats but may differ in a detail not shown here. Equal values may be shown once. Each block holds one molecule with its values, some of them ahead of it.

Key:
[1] = target: Protein farnesyltransferase (Homo sapiens, UniProt P49354+P49356); experiment: Inhibition of [3H]FPP incorporation into recombinant human K-Ras by Farnesyltransferase; format: protein-complex assay
Procedure, shortened: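 FTase-catalyzed incorporation of [³H]FPP into recombinant human K-Ras protein. IC50 is the compound concentration giving 50% inhibition of that incorporation.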

[2] = system: Rat1; experiment: Inhibition of anchorage independent growth of H-ras-transformed RAT1 cells on poly(HEMA) coated microtiter plate; format: functional, cell-based; details: Rattus norvegicus
Procedure, shortened: (§1)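 Anchorage-independent growth assay: cells grown on poly(HEMA)-coated microtiter plates. IC50 is the compound concentration that inhibits 50% of cell growth.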

[3] = system: Rat1; experiment: Inhibition of anchorage-independent growth by 90% in human H-ras-transformed RAT1 cells in soft agar; format: functional; details: Rattus norvegicus
Procedure, shortened: (§2)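 RAT1 cells transformed with human H- or K-ras were suspended in soft agar to measure colony formation. IC90 is the concentration inhibiting anchorage-independent growth by 90% relative to vehicle-treated control. Values are reported as ranges.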

[4] = system: Rat1; experiment: Inhibition of anchorage-independent growth by 90% of human K-ras-transformed RAT1 cells in soft agar; format: functional; details: Rattus norvegicus; procedure, shortened: as §2
[5] = system: Rat1; experiment: Highest concentration compatible with 80% cell survival in cultured RAT1 cells; format: functional; details: Rattus norvegicus
Procedure, shortened: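 Normal RAT1 cells in culture, with viability read by MTT staining. The value is the highest compound concentration compatible with 80% cell survival.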

[6] = target: Geranylgeranyl transferase type I (Homo sapiens, UniProt P49354+P53609); experiment: Inhibition of [3H]GGPP incorporation into recombinant human RhoA by Geranylgeranyl transferase type I; format: protein-complex assay
Procedure, shortened: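 GGTase I-catalyzed incorporation of [³H]GGPP into recombinant human RhoA protein. IC50 is the concentration giving 50% inhibition.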

[7] = system: Mus musculus; experiment: Tumor growth inhibition against subcutaneously injected H-ras-Rat1 cells in female nude mice after continuous infusion of 14 mg/kg/day; format: functional; details: route subcutaneous
Procedure, shortened: (§3)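 Female nude mice were injected subcutaneously with H- or K-ras-transformed RAT1 cells. Treatment began 24 h later with vehicle (50% DMSO/water) or compound, n = 8–10, for about 14 days. Dosing was once-daily subcutaneous injection or continuous sc infusion by implanted Alzet osmotic pump. Tumor growth inhibition is relative to vehicle controls.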

[8] = system: Rat1; experiment: Inhibition of anchorage-independent growth by 90% in human K-ras-transformed RAT1 cells in soft agar; format: functional; details: Rattus norvegicus; procedure, shortened: as §2
[9] = system: Mus musculus; experiment: Tumor growth inhibition against subcutaneously injected H-ras Rat1 cells in female nude mice after continuous infusion of 1.4 mg/kg/day; format: functional; details: route subcutaneous; procedure, shortened: as §3
[10] = system: DLD-1; experiment: Concentration required to inhibit growth of human tumor DLD1 cell line on poly(HEMA) coated microtiter plate; format: functional, cell-based; procedure, shortened: as §1
[11] = system: MCF7; experiment: Concentration required to inhibit growth of human tumor MCF-7 cells line on poly(HEMA) coated microtiter plate; format: functional, cell-based; procedure, shortened: as §1

IC50 [1]: 21 nM
SMILES: CCCC[C@H]1CN(C(=O)c2cccc3ccccc23)CCN1Cc1cncn1Cc1ccc(C#N)cc1

IC50 [1]: 1 nM
SMILES: CCCC[C@H]1CN(C(=O)c2cccc3ccccc23)CCN1C[C@@H](N)S

IC50 [1]: 7300 nM
SMILES: CCCC[C@H]1CN(C(=O)c2cccc3ccccc23)CCN1Cc1c[nH]cn1

IC50 [1]: 0.44 nM
IC50 [6]: 10000 nM
SMILES: CCCC[C@H]1CN(c2cccc(C)c2C)C(=O)CN1Cc1cncn1Cc1ccc(C#N)cc1
IC50 [2]: 28 nM
IC90 [3]: 100 nM
IC90 [4]: 2500 nM
IC20 [5]: 25000 nM

IC50 [1]: 495 nM
SMILES: CCCC[C@H]1CN(C(=O)c2cccc3ccccc23)CCN1Cc1cncn1Cc1ccccc1

IC50 [1]: 0.18 nM
IC50 [6]: > 100000 nM
IC50 [10]: 1500 nM
IC50 [11]: 5 nM
SMILES: CCS(=O)(=O)C[C@@H]1CN(c2cccc(Cl)c2)C(=O)CN1Cc1cncn1Cc1ccc(C#N)cc1
Tumor growth inhibition [7]: 100% and 60%
IC90 [8]: 1000 nM
Tumor growth inhibition [9]: 73%
IC50 [2]: 8 nM
IC90 [3]: 30 nM
IC20 [5]: > 100000 nM

IC50 [1]: 80 nM
SMILES: C[C@@H]1CN(c2cccc(Cl)c2)C(=O)CN1Cc1cncn1Cc1ccc(C#N)cc1

IC50 [1]: 0.11 nM
SMILES: CCCC[C@H]1CN(c2cccc(Cl)c2)C(=O)CN1Cc1cncn1Cc1ccc(C#N)cc1

IC50 [1]: 9 nM
SMILES: C[C@H]1CN(c2cccc(Cl)c2)C(=O)CN1Cc1cncn1Cc1ccc(C#N)cc1
